Assay results: ChEMBL document CHEMBL1165982, “Induction of G(2)/M phase arrest and apoptosis by oridonin in human laryngeal carcinoma cells” (J Nat Prod, 2010)
The source made the active and inactive calls. No cut-off for these calls is given here.

Tests used:
Type in all cases: functional, cell-based
HEp-2 [1] = assay: Induction of apoptosis in human Hep2 cells assessed as pro-caspase 3 level at 36 uM by Western blot analysis; details: TDE = time-dependent effect
In short: (§1)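 Treatment: 36 µM for 0, 6, 12 or 24 h, alone or with 2.5 mM N-acetylcysteine or 500 U/mL catalase. Lysis 60 min at 4 °C in Hepes pH 7.4/1% Triton X-100 with phosphatase and protease inhibitors, spin 13000g. Lysates run on 12% SDS-PAGE, blotted to nitrocellulose, probed with polyclonal antibodies, HRP/DAB detection. Representative of ≥3 experiments.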

HEp-2 [2] = assay: Induction of apoptosis in human Hep2 cells at 36 uM after 24 hrs by MTT assay in presence of Ac-LEHD-cmk caspase 9 inhibitor
In short: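 Pretreatment: HEp-2 (1.2 × 10^4/well, plated 24 h earlier) given caspase-9 inhibitor Ac-LEHD-cmk at 5, 10 or 20 µM for 1 h. Then 36 µM for 24 h. Inhibitory ratio by MTT, n = 3, mean ± SD.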

HEp-2 [3] = assay: Induction of apoptosis in human Hep2 cells at 36 uM after 24 hrs by MTT assay in presence of z-VAD-fmk pan-caspase inhibitor
In short: (§2)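 HEp-2 cells in RPMI-1640 with 10% FBS at 37 °C, 5% CO2, seeded at 1.2 × 10^4 cells/well and grown 24 h. Pretreated 1 h with z-DEVD-fmk (5 µM, line 1) or z-VAD-fmk (10 µM, line 2), then exposed to 36 µM agent for 24 h, with DMSO below 0.05%. Cell inhibitory ratio read by MTT; n = 3, mean ± SD.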

HEp-2 [4] = assay: Induction of apoptosis in human Hep2 cells at 36 uM after 24 hrs by MTT assay in presence of z-DEVD-fmk caspase 3 inhibitor; in short: as §2
HEp-2 [5] = assay: Induction of apoptosis in human Hep2 cells assessed as increase in pro-apoptotic Bax protein at 36 uM after 24 hrs by Western blot analysis in presence of NAC; in short: as §1
HEp-2 [6] = assay: Induction of apoptosis in human Hep2 cells assessed as decrease in Bcl-2 at 36 uM after 24 hrs by Western blot analysis in presence of NAC; in short: as §1
HEp-2 [7] = assay: Induction of apoptosis in human Hep2 cells assessed as increase in AIF level at 36 uM after 24 hrs by Western blot analysis in presence of NAC; in short: as §1
HEp-2 [8] = assay: Induction of apoptosis in human Hep2 cells assessed as cleaved caspase 3 level at 36 uM after 24 hrs by Western blot analysis in presence of NAC; in short: as §1
HEp-2 [9] = assay: Induction of apoptosis in human Hep2 cells assessed as caspase activated DNase level at 36 uM after 24 hrs by Western blot analysis in presence of NAC; in short: as §1
HEp-2 [10] = assay: Induction of apoptosis in human Hep2 cells assessed as increase in pro-apoptotic Bax protein at 36 uM after 24 hrs by Western blot analysis in presence of CAT; in short: as §1
HEp-2 [11] = assay: Induction of apoptosis in human Hep2 cells assessed as decrease in Bcl-2 at 36 uM after 24 hrs by Western blot analysis in presence of CAT; in short: as §1
HEp-2 [12] = assay: Induction of apoptosis in human Hep2 cells assessed as increase in AIF level at 36 uM after 24 hrs by Western blot analysis in presence of CAT; in short: as §1
HEp-2 [13] = assay: Induction of apoptosis in human Hep2 cells assessed as cleaved caspase 3 level at 36 uM after 24 hrs by Western blot analysis in presence of CAT; in short: as §1
HEp-2 [14] = assay: Induction of apoptosis in human Hep2 cells assessed as caspase activated DNase level at 36 uM after 24 hrs by Western blot analysis in presence of CAT; in short: as §1
HEp-2 [15] = assay: Induction of apoptosis in human Hep2 cells assessed as decrease in cyclin B level at 36 uM after 24 hrs by Western blot analysis; details: TDE = time-dependent effect; in short: as §1
HEp-2 [16] = assay: Induction of apoptosis in human Hep2 cells assessed as decrease in cdc2 level at 36 uM after 24 hrs by Western blot analysis; details: TDE = time-dependent effect; in short: as §1
HEp-2 [17] = assay: Induction of apoptosis in human Hep2 cells assessed as increase in phospho-cdc2 (Tyr15) level at 36 uM from 6 to 24 hrs by Western blot analysis; in short: as §1
HEp-2 [18] = assay: Induction of apoptosis in human Hep2 cells assessed as increase in phospho-cdc25C (ser216) level at 36 uM from 6 to 24 hrs by Western blot analysis; in short: as §1
HEp-2 [19] = assay: Induction of apoptosis in human Hep2 cells assessed as increase in p21/WAF1 level at 36 uM from 6 to 24 hrs by Western blot analysis; in short: as §1
HEp-2 [20] = assay: Induction of apoptosis in human Hep2 cells assessed as increase in p21/WAF1 level at 36 uM after 24 hrs by Western blot analysis; in short: as §1
HEp-2 [21] = assay: Induction of apoptosis in human Hep2 cells assessed as decrease in cyclin B level at 36 uM after 24 hrs by Western blot analysis in presence of NAC; in short: as §1
HEp-2 [22] = assay: Induction of apoptosis in human Hep2 cells assessed as decrease in cdc2 level at 36 uM after 24 hrs by Western blot analysis in presence of NAC; in short: as §1
HEp-2 [23] = assay: Induction of apoptosis in human Hep2 cells assessed as increase in phospho-cdc2 (Tyr15) level at 36 uM from 6 to 24 hrs by Western blot analysis in presence of NAC; in short: as §1
HEp-2 [24] = assay: Induction of apoptosis in human Hep2 cells assessed as increase in phospho-cdc25C (ser216) level at 36 uM from 6 to 24 hrs by Western blot analysis in presence of NAC; in short: as §1
HEp-2 [25] = assay: Induction of apoptosis in human Hep2 cells assessed as increase in p21/WAF1 level at 36 uM from 6 to 24 hrs by Western blot analysis in presence of NAC; in short: as §1
HEp-2 [26] = assay: Induction of apoptosis in human Hep2 cells assessed as increase in p21/WAF1 level at 36 uM after 24 hrs by Western blot analysis in presence of NAC; in short: as §1

## C=C1C(=O)[C@]23[C@H](O)[C@H]1CC[C@H]2[C@@]12CO[C@]3(O)[C@@H](O)[C@@H]1C(C)(C)CC[C@@H]2O [ORIDONIN]
HEp-2 [1]
  Activity: tde
HEp-2 [2]
  Activity: Active
HEp-2 [3]
  Activity: inactive
HEp-2 [4]
  Activity: inactive
HEp-2 [5]
  Activity: inactive
HEp-2 [6]
  Activity: inactive
HEp-2 [7]
  Activity: inactive
HEp-2 [8]
  Activity: inactive
HEp-2 [9]
  Activity: inactive
HEp-2 [10]
  Activity: inactive
HEp-2 [11]
  Activity: inactive
HEp-2 [12]
  Activity: inactive
HEp-2 [13]
  Activity: inactive
HEp-2 [14]
  Activity: inactive
HEp-2 [15]
  Activity: tde
HEp-2 [16]
  Activity: tde
HEp-2 [17]
  Activity: Active
HEp-2 [18]
  Activity: Active
HEp-2 [19]
  Activity: Active
HEp-2 [20]
  Activity: inactive
HEp-2 [21]
  Activity: inactive
HEp-2 [22]
  Activity: inactive
HEp-2 [23]
  Activity: inactive
HEp-2 [24]
  Activity: inactive
HEp-2 [25]
  Activity: inactive
HEp-2 [26]
  Activity: inactive
